Source: ChEMBL document CHEMBL3593206, “SAR Studies of Exosite-Binding Substrate-Selective Inhibitors of A Disintegrin And Metalloprotease 17 (ADAM17) and Application as Selective in Vitro Probes” (J Med Chem, 2015)

Experiments:
[1] = target: T1, Disintegrin and metalloproteinase domain-containing protein 10 (Homo sapiens) (UniProt O14672); test: Inhibition of ADAM10 (unknown origin) at 100 uM preincubated for 30 mins followed by substrate addition measured every 30 mins for 2 hrs by fluorescence assay relative to control
T1 sequence (whole entry): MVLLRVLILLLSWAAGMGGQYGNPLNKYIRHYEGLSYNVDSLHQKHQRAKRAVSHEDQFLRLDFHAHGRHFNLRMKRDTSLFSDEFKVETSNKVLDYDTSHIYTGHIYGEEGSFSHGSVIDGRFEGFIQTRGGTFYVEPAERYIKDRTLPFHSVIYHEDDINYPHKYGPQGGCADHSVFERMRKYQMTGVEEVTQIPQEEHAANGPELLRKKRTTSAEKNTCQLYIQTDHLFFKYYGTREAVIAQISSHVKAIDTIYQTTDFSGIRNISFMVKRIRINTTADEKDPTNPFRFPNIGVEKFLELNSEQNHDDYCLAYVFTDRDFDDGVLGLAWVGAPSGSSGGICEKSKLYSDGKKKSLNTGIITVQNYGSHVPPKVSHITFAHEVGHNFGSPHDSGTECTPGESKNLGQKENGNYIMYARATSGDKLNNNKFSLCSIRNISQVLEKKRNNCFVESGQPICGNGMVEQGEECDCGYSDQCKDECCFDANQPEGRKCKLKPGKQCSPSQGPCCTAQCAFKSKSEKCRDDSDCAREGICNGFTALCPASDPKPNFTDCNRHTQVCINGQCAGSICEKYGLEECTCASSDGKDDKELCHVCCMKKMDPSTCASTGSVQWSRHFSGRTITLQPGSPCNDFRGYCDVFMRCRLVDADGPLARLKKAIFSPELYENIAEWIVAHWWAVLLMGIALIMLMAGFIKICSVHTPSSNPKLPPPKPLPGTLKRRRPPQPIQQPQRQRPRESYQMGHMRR
Summary of the method: (§1)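 Enzyme at 30 nM (3× solution) in 10 mM Hepes, 0.001% Brij-35, pH 7.5. Inhibitor series of 10 points, 1:3, from 300 μM, preincubated 30 min at RT. Glycosylated substrate added from a 30 μM 3× solution. Fluorescence (ex 360/em 460 nm) read every 30 min for 2 h. Inhibition taken from hydrolysis rates against substrate-only and substrate-plus-enzyme wells.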

[2] = target: T2, Disintegrin and metalloproteinase domain-containing protein 10 (Homo sapiens, UniProt O14672); test: Inhibition of ADAM10 (unknown origin) preincubated for 30 mins followed by substrate addition measured every 30 mins for 2 hrs by fluorescence assay; summary of the method: as §1
T2 sequence (O14672 whole entry): T1 sequence (whole entry)

[3] = target: T3, Disintegrin and metalloproteinase domain-containing protein 17 (Homo sapiens, UniProt P78536); test: Inhibition of ADAM17 (unknown origin) preincubated for 30 mins followed by substrate addition measured every 30 mins for 2 hrs by fluorescence assay; summary of the method: as §1
Neutrophil collagenase = Neutrophil collagenase (Homo sapiens, UniProt P22894); test: Inhibition of MMP8 (unknown origin) using Mca-KLPGL-Dnp-AR as substrate preincubated for 30 mins followed by substrate addition measured after 1 hr by fluorescence assay
Summary of the method: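 Inhibitor as 10-point 1:3 dilutions from 300 μM, 30 min at RT. Substrate added from a 30 μM 3× solution. Single fluorescence read (ex 324/em 393 nm) after 1 h at RT.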

[4] = target: T3, Disintegrin and metalloproteinase domain-containing protein 17; test: Inhibition of ADAM17 (unknown origin) at 100 uM preincubated for 30 mins followed by substrate addition measured every 30 mins for 2 hrs by fluorescence assay relative to control; summary of the method: as §1
[5] = Cytotoxicity against CHOK1 cells assessed as inhibition of cell viability up to 33 uM after 72 hrs by CellTiter-Glo assay; assay type: cell-based, Cricetulus griseus; settings: chinese hamster, cho-k1, 72 h
A549 = test: Cytotoxicity against human A549 cells assessed as inhibition of cell viability up to 33 uM after 72 hrs by CellTiter-Glo assay; assay type: cell-based; settings: a549, 72 h
[6] = target: T3, Disintegrin and metalloproteinase domain-containing protein 17; test: Inhibition of ADAM17 in human THP1 cells assessed as inhibition of LPS-stimulated TNFalpha cleavage at 25 uM after 1 hr by AlphaScreen assay relative to control; assay type: cell-based; settings: THP-1
Summary of the method: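 THP-1 cells grown in RPMI 1640 with 10% FBS and 0.05 mM 2-mercaptoethanol; 3000 cells per well. Compound given in 3% DMSO for 1 h, then LPS added (1 μg/mL final) and cells incubated overnight at 37 °C. TNFα detected by AlphaScreen using anti-TNFα acceptor beads and streptavidin donor beads, each step 1 h in the dark at RT.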

[7] = target: T3, Disintegrin and metalloproteinase domain-containing protein 17; test: Inhibition of ADAM17 in HTSMC assessed as inhibition of LPS-stimulated IL-8 shedding at 10 uM preincubated for 30 mins followed by LPS challenge measured after 4 to 24 hrs by ELISA
Summary of the method: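 HTSMCs stimulated with LPS for IL-8 release; compounds at 10 μM. Mean ± SEM, n = 3 from three independent experiments; one-way ANOVA with Dunnett post hoc test.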

[8] = target: T1, Disintegrin and metalloproteinase domain-containing protein 10 (Homo sapiens); test: Inhibition of ADAM10 in HTSMC assessed as inhibition of PMA-stimulated release of CXCL16 at 10 uM preincubated for 30 mins followed by PMA challenge measured after 4 to 24 hrs by ELISA
[9] = target: T3, Disintegrin and metalloproteinase domain-containing protein 17; test: Inhibition of ADAM17 in human HT1080 cells assessed as inhibition of PMA-stimulated PTK7 L622D mutant shedding at 25 to 100 uM after 16 hrs by Western blot analysis; assay type: cell-based; settings: HT-1080
Summary of the method: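 PTK7 shedding tested at 25, 50 and 100 μM in PMA-stimulated cells. HT1080 fibrosarcoma cells carried the L622D PTK7 mutant uncleavable by MT1-MMP; SW480 colorectal cells expressed wild-type PTK7 endogenously. Soluble PTK7 was detected.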

[10] = target: T3, Disintegrin and metalloproteinase domain-containing protein 17; test: Inhibition of ADAM17 in human A549 cells assessed as inhibition of PMA-stimulated heregulin shedding at 40 uM incubated for 1 hr followed by PMA stimulation measured after 1 hr; assay type: cell-based
Summary of the method: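 Heregulin shedding in A549 cells, with all compounds tested at 40 μM.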

[11] = target: T1, Disintegrin and metalloproteinase domain-containing protein 10 (Homo sapiens); test: Inhibition of ADAM10 in human A549 cells assessed as inhibition of betacellulin shedding at 40 uM after 1 hr by ELISA; assay type: cell-based
Summary of the method: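 A549 cells were tested for betacellulin shedding at 40 μM, with Marimastat at 10 μM as control.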

[12] = target: T3, Disintegrin and metalloproteinase domain-containing protein 17; test: Inhibition of ADAM17 in human A549 cells assessed as effect on PMA-stimulated TGFalpha shedding up to 100 uM preincubated for 1 hr followed by PMA stimulation measured after 1 hr by ELISA; assay type: cell-based
Summary of the method: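 TGFα shedding from PMA-treated A549 cells tested up to 100 μM. Marimastat at 10 μM served as control, with a non-PMA-treated control included; soluble TGFα measured in the supernatant.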

ADAM17 (Homo sapiens) = test: Inhibition of ADAM17 in human SW480 cells assessed as inhibition of PMA-stimulated wild type PTK7 shedding at 25 to 100 uM after 16 hrs by Western blot analysis
[13] = target: T1, Disintegrin and metalloproteinase domain-containing protein 10 (Homo sapiens); test: Inhibition of ADAM10 in HTSMC assessed as inhibition of constitutive release of fractalkine/CX3CL1 at 10 uM preincubated for 30 mins measured after 4 to 24 hrs by ELISA

T3 sequence (P78536 whole entry, the tested form may be a part): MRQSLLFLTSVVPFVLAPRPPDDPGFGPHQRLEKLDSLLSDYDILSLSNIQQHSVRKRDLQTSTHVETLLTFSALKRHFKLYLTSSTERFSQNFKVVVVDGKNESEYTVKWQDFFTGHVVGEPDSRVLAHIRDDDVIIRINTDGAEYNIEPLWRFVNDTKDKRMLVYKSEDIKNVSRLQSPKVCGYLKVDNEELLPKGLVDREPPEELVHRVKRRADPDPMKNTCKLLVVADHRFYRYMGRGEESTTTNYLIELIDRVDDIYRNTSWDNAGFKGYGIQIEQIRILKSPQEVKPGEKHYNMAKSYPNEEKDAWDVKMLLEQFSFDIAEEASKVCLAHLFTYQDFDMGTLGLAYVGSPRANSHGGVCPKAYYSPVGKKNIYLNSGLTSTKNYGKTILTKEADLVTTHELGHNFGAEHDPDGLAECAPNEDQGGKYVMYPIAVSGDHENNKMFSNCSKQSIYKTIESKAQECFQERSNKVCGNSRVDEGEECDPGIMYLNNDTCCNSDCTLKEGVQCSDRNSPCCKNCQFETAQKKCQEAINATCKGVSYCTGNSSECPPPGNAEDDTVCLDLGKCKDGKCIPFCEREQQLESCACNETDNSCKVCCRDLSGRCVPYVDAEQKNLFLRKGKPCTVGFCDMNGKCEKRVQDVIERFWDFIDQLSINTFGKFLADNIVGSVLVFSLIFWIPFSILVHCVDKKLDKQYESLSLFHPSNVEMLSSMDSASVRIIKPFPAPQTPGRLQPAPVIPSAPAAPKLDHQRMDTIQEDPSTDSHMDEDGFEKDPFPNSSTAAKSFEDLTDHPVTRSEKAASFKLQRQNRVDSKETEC
Chain of Neutrophil collagenase (P22894 whole entry): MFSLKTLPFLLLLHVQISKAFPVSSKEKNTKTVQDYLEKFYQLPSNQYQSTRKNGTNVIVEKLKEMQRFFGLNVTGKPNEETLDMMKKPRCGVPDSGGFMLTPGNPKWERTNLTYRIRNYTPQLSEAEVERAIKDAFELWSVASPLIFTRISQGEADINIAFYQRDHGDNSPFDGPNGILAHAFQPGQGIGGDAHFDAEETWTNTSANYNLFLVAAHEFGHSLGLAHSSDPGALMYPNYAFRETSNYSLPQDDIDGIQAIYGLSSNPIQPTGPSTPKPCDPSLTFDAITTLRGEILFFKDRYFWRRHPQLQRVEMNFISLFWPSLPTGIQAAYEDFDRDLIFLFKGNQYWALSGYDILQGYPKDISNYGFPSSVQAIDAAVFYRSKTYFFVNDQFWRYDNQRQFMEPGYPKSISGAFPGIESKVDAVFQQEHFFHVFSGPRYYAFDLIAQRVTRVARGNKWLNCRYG

SMILES	inhibition [1]	IC50 [2]	IC50 [3]	IC50 (Neutrophil collagenase)	inhibition [4]	Activity [5]	Activity (A549)	inhibition [6]	inhibition [7]	inhibition [8]	inhibition [9]	inhibition [10]	inhibition [11]	inhibition [12]	inhibition (ADAM17 (Homo sapiens))	inhibition [13]
CCCC[C@H]1CN([C@@H](Cc2ccc(O)cc2)CN2CCC[C@H]2CN2C(=O)C(=O)NC[C@H]2Cc2ccc3ccccc3c2)C(=O)C(=O)N1CCC12CC3CC(CC(C3)C1)C2	0%	> 100 µM	5.7 µM	> 100 µM	100%	Non-toxic	Non-toxic	57%	62%	0%	0%	0%	0%	0%	0%	0%
O=C1NC[C@H](Cc2ccccc2)N(C[C@@H]2CCCN2C[C@@H](CC2CCCCC2)N2C[C@H](Cc3ccc(O)cc3)N(CCc3ccccc3)C(=O)C2=O)C1=O	0%	> 100 µM	5.4 µM	> 100 µM	100%	Non-toxic	Non-toxic	36%	18%	0%	0%	0%	0%	0%	0%	0%
O=C1NC[C@@H](Cc2ccc(O)cc2)N(C[C@@H]2CCCN2C[C@@H](Cc2ccc3ccccc3c2)N2CC(Cc3ccc(O)cc3)N(CCC34CC5CC(CC(C5)C3)C4)C(=O)C2=O)C1=O (single isomer, unassigned)	0%	> 100 µM	4.2 µM	> 100 µM	95%	Non-toxic	Non-toxic	43%	36%	0%	25%	100%	0%	0%	0%	0%
